Test results as given in ChEMBL document CHEMBL1250448, “Inhibitor hijacking of Akt activation” (Nat Chem Biol, 2009).
Calls of active or inactive are those of the source. The calls are words filed in the database; no cut-off is given here.

What was measured:
[1] = system: RAC-alpha serine/threonine-protein kinase (Homo sapiens), P31749 [M227G,D292A]; assay: Induction of myristoylated AKT1 M227G and kinase dead D292A mutant Ser473 hyperphosphorylation expressed in MiaPaCa2 cells at 2.5 uM after 30 mins by immunoblotting; format: cell-based
Chain of RAC-alpha serine/threonine-protein kinase (Homo sapiens), P31749 [M227G,D292A] (P31749 whole entry M227G/D292A): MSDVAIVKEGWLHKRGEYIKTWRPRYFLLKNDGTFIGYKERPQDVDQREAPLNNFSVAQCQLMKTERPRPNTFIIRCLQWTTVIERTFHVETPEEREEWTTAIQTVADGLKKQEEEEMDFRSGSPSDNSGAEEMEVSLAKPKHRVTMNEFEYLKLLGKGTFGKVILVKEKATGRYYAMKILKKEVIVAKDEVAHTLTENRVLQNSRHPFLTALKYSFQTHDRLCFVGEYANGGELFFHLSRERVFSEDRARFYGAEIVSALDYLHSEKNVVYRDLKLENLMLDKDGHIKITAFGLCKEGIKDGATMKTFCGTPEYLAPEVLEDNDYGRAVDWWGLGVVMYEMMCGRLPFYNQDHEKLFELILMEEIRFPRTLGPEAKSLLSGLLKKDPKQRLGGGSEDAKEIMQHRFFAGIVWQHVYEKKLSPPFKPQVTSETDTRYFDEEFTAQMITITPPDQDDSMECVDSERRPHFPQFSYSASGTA

[2] = system: HEK-293T; assay: Induction of myristoylated AKT3 M229G mutant Ser473 hyperphosphorylation expressed in HEK293T cells at 2.5 uM after 30 mins by immunoblotting; format: cell-based
[3] = system: MCF7; assay: Induction of myristoylated AKT2 M225G and kinase dead D289A mutant Ser473 hyperphosphorylation expressed in MCF7 cells at 2.5 uM after 30 mins by immunoblotting; format: cell-based
[4] = system: HEK-293T; assay: Induction of myristoylated AKT2 M225G and kinase dead D289A mutant Thr308 hyperphosphorylation expressed in HEK293T cells at 2.5 uM after 30 mins by immunoblotting; format: cell-based
[5] = system: HEK-293T; assay: Induction of nonmyristoylated AKT2 M225G and kinase dead D289A mutant Thr308 hyperphosphorylation expressed in HEK293T cells at 2.5 uM after 30 mins by immunoblotting; format: cell-based
[6] = system: HEK-293T; assay: Induction myristoylated AKT2 M225G mutant Thr308 hyperphosphorylation expressed in HEK293T cells at 2.5 uM after 30 mins pretreated with pan-PI3K inhibitor PIK90 for 10 mins before compound addition by immunoblotting; format: cell-based
[7] = system: RAC-alpha serine/threonine-protein kinase (Homo sapiens), P31749 [M227G,D292A]; assay: Induction of myristoylated AKT1 M227G and kinase dead D292A mutant Thr308 hyperphosphorylation expressed in MCF7 cells at 2.5 uM after 30 mins by immunoblotting; format: cell-based
[8] = target: RAC-alpha serine/threonine-protein kinase (Homo sapiens, UniProt P31749); assay: Induction of flag-tagged wild type AKT1 Thr308 hyperphosphorylation expressed in HEK293 cells coexpressing HA-tagged AKT1 M227G after 30 mins by immunoblotting
[9] = system: PC-3; assay: Induction of myristoylated AKT2 M225G mutant Ser473 hyperphosphorylation expressed in PC3 cells at 2.5 uM after 30 mins by immunoblotting; format: cell-based
[10] = system: RAC-alpha serine/threonine-protein kinase (Homo sapiens), P31749 [M227G,D292A]; assay: Induction of nonmyristoylated AKT1 M227G and kinase dead D292A mutant Thr308 hyperphosphorylation expressed in HEK293T cells at 2.5 uM after 30 mins by immunoblotting; format: cell-based; conditions: HEK-293T
[11] = system: RAC-alpha serine/threonine-protein kinase (Homo sapiens), P31749 [M227G]; assay: Induction of AKT1 M227G Thr308 hyperphosphorylation expressed in HEK293 cells at 2.5 uM after 30 mins pretreated with allosteric AKT inhibitor Akti-1,2 10 mins before compound addition by immunoblotting
Chain of RAC-alpha serine/threonine-protein kinase (Homo sapiens), P31749 [M227G] (P31749 whole entry M227G): as the sequence (P31749 whole entry M227G/D292A) above, with A292D counted along it

[12] = target: Serine/threonine-protein kinase Sgk1 (Homo sapiens) (UniProt O00141); assay: Inhibition of SGK at 1 uM in presence of 10 uM ATP by Select Screen kinase assay relative to untreated control
Chain of Serine/threonine-protein kinase Sgk1 (Homo sapiens) (O00141 whole entry): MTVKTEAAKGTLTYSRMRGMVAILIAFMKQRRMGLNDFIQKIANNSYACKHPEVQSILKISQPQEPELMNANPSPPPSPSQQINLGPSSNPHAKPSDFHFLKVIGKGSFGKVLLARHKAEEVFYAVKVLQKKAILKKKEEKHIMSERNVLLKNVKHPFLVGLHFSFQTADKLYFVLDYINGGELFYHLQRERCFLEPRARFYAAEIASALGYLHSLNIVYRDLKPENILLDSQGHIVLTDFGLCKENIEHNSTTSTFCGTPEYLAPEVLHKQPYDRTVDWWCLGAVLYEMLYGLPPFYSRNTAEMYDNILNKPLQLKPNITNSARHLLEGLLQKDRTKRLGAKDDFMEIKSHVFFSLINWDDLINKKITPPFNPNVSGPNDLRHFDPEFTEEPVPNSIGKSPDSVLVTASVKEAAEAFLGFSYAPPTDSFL

[13] = target: Glycogen synthase kinase-3 alpha (Homo sapiens) (UniProt P49840); assay: Inhibition of GSK3A at 1 uM in presence of 10 uM ATP by Select Screen kinase assay relative to untreated control
Outline: (§1)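 Part of a 220-kinase panel of purified kinases, each tested with compound at 1 μM. Percent inhibition was measured in the Invitrogen SelectScreen profiling assay.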

[14] = target: Serine/threonine-protein kinase MARK1 (Homo sapiens) (UniProt Q9P0L2); assay: Inhibition of MARK1 at 1 uM in presence of 10 uM ATP by Select Screen kinase assay relative to untreated control
Chain of Serine/threonine-protein kinase MARK1 (Homo sapiens) (Q9P0L2 whole entry, looked up): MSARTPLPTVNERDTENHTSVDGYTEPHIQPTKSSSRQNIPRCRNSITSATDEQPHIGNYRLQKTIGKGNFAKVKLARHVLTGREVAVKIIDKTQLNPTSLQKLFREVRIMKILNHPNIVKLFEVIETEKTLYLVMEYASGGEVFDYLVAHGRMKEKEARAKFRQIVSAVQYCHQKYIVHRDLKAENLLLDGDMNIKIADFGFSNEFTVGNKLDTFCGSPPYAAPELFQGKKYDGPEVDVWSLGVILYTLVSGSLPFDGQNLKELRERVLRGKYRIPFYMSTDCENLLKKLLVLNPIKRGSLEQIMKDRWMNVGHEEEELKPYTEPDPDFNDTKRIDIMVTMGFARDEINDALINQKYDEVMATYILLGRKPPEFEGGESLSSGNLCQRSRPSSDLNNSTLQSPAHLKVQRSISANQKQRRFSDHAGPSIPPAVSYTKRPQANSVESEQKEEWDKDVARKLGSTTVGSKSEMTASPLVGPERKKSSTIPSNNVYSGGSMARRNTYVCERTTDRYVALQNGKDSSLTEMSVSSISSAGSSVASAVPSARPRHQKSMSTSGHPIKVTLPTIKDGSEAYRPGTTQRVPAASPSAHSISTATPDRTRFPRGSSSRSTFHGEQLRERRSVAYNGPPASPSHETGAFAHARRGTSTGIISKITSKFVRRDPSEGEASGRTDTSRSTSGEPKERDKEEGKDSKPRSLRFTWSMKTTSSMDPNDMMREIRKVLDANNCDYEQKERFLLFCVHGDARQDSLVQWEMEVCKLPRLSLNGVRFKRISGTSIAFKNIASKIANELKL

[15] = target: Protein kinase C delta type (Homo sapiens) (UniProt Q05655); assay: Inhibition of PRKCD at 1 uM in presence of 10 uM ATP by Select Screen kinase assay relative to untreated control
Chain of Protein kinase C delta type (Homo sapiens) (Q05655 whole entry, looked up): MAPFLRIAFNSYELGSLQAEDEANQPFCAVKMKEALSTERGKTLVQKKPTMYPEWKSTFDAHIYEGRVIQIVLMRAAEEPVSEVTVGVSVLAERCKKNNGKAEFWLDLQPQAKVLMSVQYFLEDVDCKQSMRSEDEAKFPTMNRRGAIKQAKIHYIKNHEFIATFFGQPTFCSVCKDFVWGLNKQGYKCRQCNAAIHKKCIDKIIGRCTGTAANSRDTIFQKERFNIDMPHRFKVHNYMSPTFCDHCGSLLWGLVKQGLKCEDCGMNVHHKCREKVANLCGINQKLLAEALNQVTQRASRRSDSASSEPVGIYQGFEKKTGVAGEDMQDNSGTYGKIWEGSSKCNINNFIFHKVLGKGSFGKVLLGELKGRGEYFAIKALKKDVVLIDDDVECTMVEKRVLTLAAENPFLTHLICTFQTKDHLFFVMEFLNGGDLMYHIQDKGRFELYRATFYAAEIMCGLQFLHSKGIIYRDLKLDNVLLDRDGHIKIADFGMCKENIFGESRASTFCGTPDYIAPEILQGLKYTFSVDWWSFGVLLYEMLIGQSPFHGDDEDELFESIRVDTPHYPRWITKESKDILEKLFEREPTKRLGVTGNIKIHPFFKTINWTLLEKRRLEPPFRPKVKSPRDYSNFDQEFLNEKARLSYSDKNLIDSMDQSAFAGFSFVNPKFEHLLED
Outline: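 Profiling panel of 220 purified kinases (SelectScreen), each compound tested at 1 μM. Read-out is percent inhibition of kinase activity.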

[16] = target: Tyrosine-protein kinase JAK2 (Homo sapiens) (UniProt O60674); assay: Inhibition of JAK2 at 1 uM in presence of 10 uM ATP by Select Screen kinase assay relative to untreated control
Chain of Tyrosine-protein kinase JAK2 (Homo sapiens) (O60674 whole entry, the tested form may be a part): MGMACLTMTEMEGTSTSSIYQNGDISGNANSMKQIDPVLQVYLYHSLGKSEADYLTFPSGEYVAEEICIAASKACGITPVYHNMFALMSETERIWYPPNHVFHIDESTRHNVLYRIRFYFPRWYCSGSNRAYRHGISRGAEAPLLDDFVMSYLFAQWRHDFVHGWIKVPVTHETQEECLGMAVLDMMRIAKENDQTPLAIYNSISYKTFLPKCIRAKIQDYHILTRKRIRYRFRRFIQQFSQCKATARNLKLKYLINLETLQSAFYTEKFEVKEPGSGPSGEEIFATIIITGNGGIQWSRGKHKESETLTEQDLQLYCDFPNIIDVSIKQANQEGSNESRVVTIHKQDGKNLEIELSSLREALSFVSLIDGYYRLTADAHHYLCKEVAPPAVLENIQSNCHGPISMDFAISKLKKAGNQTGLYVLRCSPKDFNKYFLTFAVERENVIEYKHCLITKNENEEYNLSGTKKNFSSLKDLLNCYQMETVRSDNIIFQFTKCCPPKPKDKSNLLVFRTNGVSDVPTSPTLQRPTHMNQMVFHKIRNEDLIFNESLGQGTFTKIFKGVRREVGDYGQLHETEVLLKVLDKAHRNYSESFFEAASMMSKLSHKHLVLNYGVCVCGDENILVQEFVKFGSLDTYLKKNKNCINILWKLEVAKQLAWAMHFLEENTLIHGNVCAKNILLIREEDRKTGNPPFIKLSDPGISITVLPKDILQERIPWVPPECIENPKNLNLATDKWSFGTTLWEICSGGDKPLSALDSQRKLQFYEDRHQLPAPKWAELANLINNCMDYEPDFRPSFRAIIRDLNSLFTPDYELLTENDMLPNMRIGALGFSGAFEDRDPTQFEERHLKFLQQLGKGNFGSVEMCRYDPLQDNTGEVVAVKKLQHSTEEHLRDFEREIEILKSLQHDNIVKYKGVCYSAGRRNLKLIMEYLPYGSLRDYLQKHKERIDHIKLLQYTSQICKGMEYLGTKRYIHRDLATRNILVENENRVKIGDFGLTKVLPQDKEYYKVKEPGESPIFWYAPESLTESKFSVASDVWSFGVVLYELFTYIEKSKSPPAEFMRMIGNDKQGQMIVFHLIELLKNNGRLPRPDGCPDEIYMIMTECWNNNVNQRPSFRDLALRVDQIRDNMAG
Outline: (§2)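 Single-concentration profiling at 1 μM against a panel of 220 purified kinases, run as an outsourced SelectScreen kinase profiling service. Activity is expressed as percent inhibition.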

[17] = target: Testis-specific serine/threonine-protein kinase 2 (Homo sapiens) (UniProt Q96PF2); assay: Inhibition of STK22B at 1 uM in presence of 10 uM ATP by Select Screen kinase assay relative to untreated control
Outline: (§3)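 Commercial SelectScreen profiling panel of 220 purified kinases. Each kinase was tested at a single inhibitor concentration of 1 μM, and activity was expressed as percent inhibition.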

[18] = target: Dual specificity protein kinase CLK2 (Homo sapiens) (UniProt P49760); assay: Inhibition of CLK2 at 1 uM in presence of 10 uM ATP by Select Screen kinase assay relative to untreated control; outline: as §1
Chain of Dual specificity protein kinase CLK2 (Homo sapiens) (P49760 whole entry, looked up): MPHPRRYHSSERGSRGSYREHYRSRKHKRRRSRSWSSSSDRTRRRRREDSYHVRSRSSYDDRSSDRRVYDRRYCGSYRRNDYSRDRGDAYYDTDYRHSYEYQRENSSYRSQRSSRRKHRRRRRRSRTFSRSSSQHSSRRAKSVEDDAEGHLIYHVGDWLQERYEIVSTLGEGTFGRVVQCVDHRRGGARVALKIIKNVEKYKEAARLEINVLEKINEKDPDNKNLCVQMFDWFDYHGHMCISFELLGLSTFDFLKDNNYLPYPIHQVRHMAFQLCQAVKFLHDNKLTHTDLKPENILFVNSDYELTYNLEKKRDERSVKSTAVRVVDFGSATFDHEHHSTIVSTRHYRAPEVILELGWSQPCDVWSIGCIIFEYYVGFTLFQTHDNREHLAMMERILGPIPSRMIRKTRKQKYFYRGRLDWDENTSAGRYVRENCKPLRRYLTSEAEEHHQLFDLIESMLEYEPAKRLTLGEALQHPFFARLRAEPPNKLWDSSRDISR

[19] = target: Tyrosine-protein kinase FRK (Homo sapiens) (UniProt P42685); assay: Inhibition of FRK at 1 uM in presence of 10 uM ATP by Select Screen kinase assay relative to untreated control; outline: as §1
[20] = target: Death-associated protein kinase 3 (Homo sapiens) (UniProt O43293); assay: Inhibition of DAPK3 at 1 uM in presence of 10 uM ATP by Select Screen kinase assay relative to untreated control; outline: as §1
[21] = system: Platelet-derived growth factor receptor alpha (Homo sapiens), P16234 [T674I]; assay: Inhibition of PDGFRalpha T674I mutant at 1 uM in presence of 10 uM ATP by Select Screen kinase assay relative to untreated control; outline: as §3
[22] = target: Mast/stem cell growth factor receptor Kit (Homo sapiens) (UniProt P10721); assay: Inhibition of KIT at 1 uM in presence of 100 uM ATP by Select Screen kinase assay relative to untreated control; outline: as §2
[23] = target: Tyrosine-protein kinase BTK (Homo sapiens) (UniProt Q06187); assay: Inhibition of BTK at 1 uM in presence of 10 uM ATP by Select Screen kinase assay relative to untreated control
Outline: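 Single-point screen at 1 μM against a panel of 220 purified kinases, run by Invitrogen staff as a SelectScreen profiling service. Read-out is percent inhibition of kinase activity.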

[24] = target: Tyrosine-protein kinase JAK2 (Homo sapiens) (UniProt O60674); assay: Inhibition of JAK2 JH1 JH2 domain at 1 uM in presence of 100 uM ATP by Select Screen kinase assay relative to untreated control; outline: as §2
[25] = target: Rho-associated protein kinase 1 (Homo sapiens) (UniProt Q13464); assay: Inhibition of ROCK1 at 1 uM in presence of 10 uM ATP by Select Screen kinase assay relative to untreated control
[26] = target: 3-phosphoinositide-dependent protein kinase 1 (Homo sapiens) (UniProt O15530); assay: Inhibition of PDK1 at 1 uM in presence of 10 uM ATP by Select Screen kinase assay relative to untreated control; outline: as §3
[27] = target: Ephrin type-B receptor 3 (Homo sapiens) (UniProt P54753); assay: Inhibition of EPHB3 at 1 uM in presence of 10 uM ATP by Select Screen kinase assay relative to untreated control; outline: as §1
Chain of Ephrin type-B receptor 3 (Homo sapiens) (P54753 whole entry): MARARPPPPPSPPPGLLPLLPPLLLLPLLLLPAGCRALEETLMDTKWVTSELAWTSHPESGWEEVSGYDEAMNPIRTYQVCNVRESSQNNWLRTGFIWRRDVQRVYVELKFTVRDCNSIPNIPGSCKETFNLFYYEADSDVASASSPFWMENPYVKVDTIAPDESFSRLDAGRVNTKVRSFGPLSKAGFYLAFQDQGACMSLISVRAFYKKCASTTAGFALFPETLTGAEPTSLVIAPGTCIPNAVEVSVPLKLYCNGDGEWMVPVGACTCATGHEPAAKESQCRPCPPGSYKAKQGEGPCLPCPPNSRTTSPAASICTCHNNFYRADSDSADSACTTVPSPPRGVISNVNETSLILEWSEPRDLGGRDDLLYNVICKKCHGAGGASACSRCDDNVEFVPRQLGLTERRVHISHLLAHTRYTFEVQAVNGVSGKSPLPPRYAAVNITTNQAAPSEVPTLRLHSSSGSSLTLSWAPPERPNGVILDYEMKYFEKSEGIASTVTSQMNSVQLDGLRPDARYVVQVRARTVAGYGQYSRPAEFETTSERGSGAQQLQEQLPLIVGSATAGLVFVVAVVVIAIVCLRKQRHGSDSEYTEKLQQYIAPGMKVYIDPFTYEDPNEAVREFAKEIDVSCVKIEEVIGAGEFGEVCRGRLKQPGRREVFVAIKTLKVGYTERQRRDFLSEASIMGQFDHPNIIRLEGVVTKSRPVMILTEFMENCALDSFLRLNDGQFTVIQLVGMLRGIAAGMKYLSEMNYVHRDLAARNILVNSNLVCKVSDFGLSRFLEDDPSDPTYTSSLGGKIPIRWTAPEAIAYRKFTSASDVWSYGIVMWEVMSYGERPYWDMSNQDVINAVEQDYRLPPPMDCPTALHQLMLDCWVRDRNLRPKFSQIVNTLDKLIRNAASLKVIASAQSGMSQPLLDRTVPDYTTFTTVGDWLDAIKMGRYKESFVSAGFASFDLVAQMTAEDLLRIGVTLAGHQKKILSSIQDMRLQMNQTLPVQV

Row | SMILES | inhibition [12] [%] | inhibition [13] [%] | inhibition [14] [%] | inhibition [15] [%] | inhibition [16] [%] | inhibition [17] [%] | inhibition [18] [%] | inhibition [19] [%] | inhibition [20] [%] | inhibition [21] [%] | inhibition [22] [%] | inhibition [23] [%] | inhibition [24] [%] | inhibition [25] [%] | inhibition [26] [%] | inhibition [27] [%] | further results
1 | CCCc1cc(-c2cncc(OC[C@@H](N)Cc3c[nH]c4ccccc34)c2)cc2c(C)n[nH]c12 | – | – | – | – | – | – | – | – | – | – | – | – | – | – | – | – | Activity [1]: Active; Activity [2]: Active; Activity [3]: Active; Activity [4]: Active; Activity [5]: Active; Activity [6]: inactive; Activity [7]: Active; Activity [8]: inactive; Activity [9]: Active; Activity [10]: Active; Activity [11]: inactive
2 | O=C(NCCCNc1nc(Nc2cccc(NC(=O)N3CCCC3)c2)ncc1I)c1cccs1 | 53 | 69 | 95 | 24 | 74 | 2 | 70 | 16 | 13 | 55 | 13 | 23 | 97 | 48 | 89 | 10 | –
3 | COc1ccccc1N1CCN(c2ncnc3[nH]nc(Br)c23)CC1 | 13 | 80 | 23 | -5 | -9 | 3 | 85 | 11 | 14 | 8 | -7 | 11 | 0 | -2 | 12 | 13 | –
